Published values pooled from the literature.
Protocols differ between the studies behind these lines.
EGFR del747-752/P753S: Epidermal growth factor receptor (EGFR, Homo sapiens, UniProt P00533, del747-752/P753S)
EGFR L861Q: Epidermal growth factor receptor (EGFR, Homo sapiens, UniProt P00533, L861Q)
EGFR L858R: Epidermal growth factor receptor (EGFR, Homo sapiens, UniProt P00533, L858R)
EGFR T790M: Epidermal growth factor receptor (EGFR, Homo sapiens, UniProt P00533, T790M)
EGFR del746-750: Epidermal growth factor receptor (EGFR, Homo sapiens, UniProt P00533, del746-750)
EGFR: Epidermal growth factor receptor (EGFR, Homo sapiens, UniProt P00533)
EGFR del752-759: Epidermal growth factor receptor (EGFR, Homo sapiens, UniProt P00533, del752-759)

SMILES	target	assay	conditions	remaining binding [%]
CN(C)c1ncc(F)c(-c2cnn3ncccc23)n1	Epidermal growth factor receptor (EGFR, Homo sapiens, UniProt P00533, L858R/T790M)	binding	1 µM	74
CS(=O)(=O)N1CCCC(NC(=O)[C@H](CCC2CCCCC2)NC(=O)c2ccc(CNc3ncnc4c3nnn4-c3ccccc3)cc2)C1 (some centres unmarked)	EGFR del747-752/P753S	cell-free assay, competition with immobilised ligand	0.1 µM	66
O=C(c1ccc(Nc2ncc(Cl)c(-c3ccc(Cl)s3)n2)cc1)N1CCC(N2CCCC2)CC1	EGFR L861Q	binding, competition with immobilised ligand	1 µM	100
CCN1CCN(Cc2ccc(C(=O)Nc3ccc(C)c(Oc4ccc5c(c4)CC(=O)N5)c3)cc2C(F)(F)F)CC1	EGFR L858R	binding, competition with immobilised ligand	1 µM	100
O=C(NCCCN1CCOCC1)c1ccc(Nc2ncc(Cl)c(-c3ccc(Cl)s3)n2)cc1	EGFR T790M	binding, competition with immobilised ligand	1 µM	83
C[C@H]1CCN(c2nccc(-c3cnn4ncccc34)n2)C1	EGFR del746-750	binding	1 µM	71
Nc1ncc2c(n1)-c1c([nH]c3ccc(C#CC4CC4)cc13)CCCC2	EGFR	binding, competition with immobilised ligand	1 µM	80
COc1cnc(Nc2cccc(S(N)(=O)=O)c2)nc1N1CCN(c2ccccc2)C(=O)C1	EGFR	binding, competition with immobilised ligand	1 µM	100
COc1ccc2cc(OCC3(C(=O)O)CN(C(=O)c4ccc(F)cc4)C3)ccc2c1	EGFR L858R	cell-free assay, competition with immobilised ligand	1 µM	100
N[C@H]1CCN(c2nccc(-c3cnn4ncccc34)n2)C1	EGFR del752-759	binding	1 µM	88
CC(C)CC(=O)N1CCc2nc(-c3ccc(Br)cc3)nc(N(C)Cc3ccccc3)c2C1	EGFR del752-759	cell-free assay, competition with immobilised ligand	0.1 µM	100
Cc1ccc(NC(=O)c2ccc(CN3CCN(C)CC3)cc2)cc1Nc1nccc(-c2cccnc2)n1	EGFR	cell-free assay, competition with immobilised ligand	10 µM	71
CNCc1ccccc1-c1csc([C@H](C)Nc2nc(C)nc3cc(OC)c(OC)cc23)c1	EGFR del747-752/P753S	cell-free assay, competition with immobilised ligand	1 µM	100
COc1ccnn2ncc(-c3ccnc(N(C)C)n3)c12	EGFR T790M	binding	1 µM	100
O=C(NC1CCC1)c1ccc2nc(-c3cccc(NS(=O)(=O)NCCN4CCCCC4)c3)cn2c1	Epidermal growth factor receptor (EGFR, Homo sapiens, UniProt P00533, A750P/del747-749)	cell-free assay, competition with immobilised ligand	10 µM	100
CN(C)C(=O)Cn1cc(-c2nc(C3(c4ccc(-c5cnc(N)nc5)cc4)CC3)no2)cn1	EGFR L861Q	cell-free assay, competition with immobilised ligand	1 µM	100
Cc1cnn2ncc(-c3ccnc(N(C)C)n3)c2c1	EGFR del746-750	binding	1 µM	100
COc1cnc(Nc2cccc(S(N)(=O)=O)c2)nc1N1CCN(c2ccccc2)CC1	EGFR del752-759	binding, competition with immobilised ligand	1 µM	94
CNC(=O)c1ccc(Nc2ncc(C(F)(F)F)c(NCc3nccnc3N(C)S(C)(=O)=O)n2)cc1	EGFR L858R	cell-free assay, competition with immobilised ligand	0.1 µM	100
O=C(NCC1CCOCC1)c1n[nH]cc1NC(=O)c1c(F)cccc1F	EGFR L861Q	binding, competition with immobilised ligand	1 µM	100
CC1CCCN1c1nccc(-c2cnn3ncccc23)n1 (centres unmarked)	EGFR L858R	binding	1 µM	100
CCCOc1ccc([C@@H]2[C@@H](C(=O)O)[C@H](c3ccc4c(c3)OCO4)CN2CC(=O)Nc2c(CC)cccc2CC)cc1	EGFR L861Q	cell-free assay, competition with immobilised ligand	1 µM	100
O=C(NCCCN1CCOCC1)c1ccc(Nc2nccc(-c3cc4ccccc4s3)n2)cc1	Epidermal growth factor receptor (EGFR, Homo sapiens, UniProt P00533, del747-750/T751S)	binding, competition with immobilised ligand	1 µM	100
